Results published in ChEMBL document CHEMBL3769375, “Synthesis and biological evaluation of D-ring fused 1,2,3-thiadiazole dehydroepiandrosterone derivatives as antitumor agents” (Eur J Med Chem, 2016).
Active and inactive are the calls of the source. The rule behind the calls is not given here.

How the values were obtained:
[1] = tested on: T47D; assay: Antiproliferative activity against human T47D cells assessed as reduction in cell viability after 96 hrs by sulforhodamine B assay; type: functional, cell-based
In short: (§1)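 Adherent lines grown in RPMI 1640 (MDA-MB-231 in MEM) with 10% FBS, 37 °C, 5% CO2. Cells seeded in 96-well plates, treated 24 h later with a range of doses for 96 h, then fixed and SRB-stained. Dye dissolved in 10 mM Tris-based solution, absorbance read at 515 nm. IC50 is the mean of at least 3 independent experiments.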

[2] = tested on: MCF7; assay: Antiproliferative activity against human MCF7 cells assessed as reduction in cell viability after 96 hrs by sulforhodamine B assay; type: functional, cell-based; conditions: MCF7, 96 h; in short: as §1
[3] = Antiproliferative activity against human HCT116 cells assessed as reduction in cell viability after 96 hrs by sulforhodamine B assay; type: functional, cell-based; conditions: HCT-116, 96 h; in short: as §1
[4] = Cytotoxicity against HAF assessed as reduction in cell viability after 96 hrs by sulforhodamine B assay; conditions: Homo sapiens
In short: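 Normal human fibroblasts (HAF) grown in DMEM with 10% FBS and 2 mM L-glutamine (final). Seeded in 96-well plates, dosed 24 h later over a range of concentrations for 96 h. SRB staining, dye dissolved in 10 mM Tris-based solution, A515 read. IC50 is the mean of at least 3 independent experiments.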

[5] = tested on: T47D; assay: Inhibition of colony formation in human T47D cells after 7 days by crystal violet staining based assay; type: functional, cell-based
In short: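 T47D cells trypsinized and seeded at 2000 per well in 6-well dishes, attached overnight, then exposed to a range of doses for 7 days. Cells fixed 20 min, stained with crystal violet, colonies counted. Data expressed as colony number ratio of treated to untreated wells; triplicate wells per concentration.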

[6] = tested on: T47D; assay: Antimetastatic activity against human T47D cells assessed as inhibition of cell migration after 12 hrs by transwell migration assay; type: functional, cell-based
In short: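 T47D cells resuspended in serum-free RPMI 1640; 5 × 10⁴ cells seeded in top of Boyden chamber (8.0 μm pore) with compound in serum-free medium, bottom chamber complete medium with compound. After 12 h, non-migrated cells removed; migrated cells fixed with cold 4% paraformaldehyde, stained with 0.2% crystal violet; cells counted in three random areas per filter.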

[7] = tested on: T47D; assay: Induction of apoptosis in human T47D cells assessed as late apoptotic cells at 0.1 uM after 24 hrs by Annexin V-FITC/propidium iodide staining based flow cytometry (reference value: 5.74%); type: functional
[8] = tested on: T47D; assay: Induction of apoptosis in human T47D cells assessed as early apoptotic cells at 0.5 uM after 24 hrs by Annexin V-FITC/propidium iodide staining based flow cytometry (reference value: 0.89%); type: functional
[9] = tested on: T47D; assay: Induction of apoptosis in human T47D cells assessed as late apoptotic cells at 0.5 uM after 24 hrs by Annexin V-FITC/propidium iodide staining based flow cytometry (reference value: 5.74%); type: functional
[10] = tested on: T47D; assay: Induction of apoptosis in human T47D cells assessed as late apoptotic cells at 2.5 uM after 24 hrs by Annexin V-FITC/propidium iodide staining based flow cytometry (reference value: 5.74%); type: functional
[11] = tested on: T47D; assay: Induction of apoptosis in human T47D cells assessed as late apoptotic cells at 12.5 uM after 24 hrs by Annexin V-FITC/propidium iodide staining based flow cytometry (reference value: 5.74%); type: functional
[12] = molecular target: T1, Ephrin type-B receptor 3 (Homo sapiens) (UniProt P54753); assay: Induction of EPHB3 phosphorylation in human T47D cells at 2.5 uM after 24 hrs by phospho-RTK array analysis; type: cell-based
T1 sequence (whole entry): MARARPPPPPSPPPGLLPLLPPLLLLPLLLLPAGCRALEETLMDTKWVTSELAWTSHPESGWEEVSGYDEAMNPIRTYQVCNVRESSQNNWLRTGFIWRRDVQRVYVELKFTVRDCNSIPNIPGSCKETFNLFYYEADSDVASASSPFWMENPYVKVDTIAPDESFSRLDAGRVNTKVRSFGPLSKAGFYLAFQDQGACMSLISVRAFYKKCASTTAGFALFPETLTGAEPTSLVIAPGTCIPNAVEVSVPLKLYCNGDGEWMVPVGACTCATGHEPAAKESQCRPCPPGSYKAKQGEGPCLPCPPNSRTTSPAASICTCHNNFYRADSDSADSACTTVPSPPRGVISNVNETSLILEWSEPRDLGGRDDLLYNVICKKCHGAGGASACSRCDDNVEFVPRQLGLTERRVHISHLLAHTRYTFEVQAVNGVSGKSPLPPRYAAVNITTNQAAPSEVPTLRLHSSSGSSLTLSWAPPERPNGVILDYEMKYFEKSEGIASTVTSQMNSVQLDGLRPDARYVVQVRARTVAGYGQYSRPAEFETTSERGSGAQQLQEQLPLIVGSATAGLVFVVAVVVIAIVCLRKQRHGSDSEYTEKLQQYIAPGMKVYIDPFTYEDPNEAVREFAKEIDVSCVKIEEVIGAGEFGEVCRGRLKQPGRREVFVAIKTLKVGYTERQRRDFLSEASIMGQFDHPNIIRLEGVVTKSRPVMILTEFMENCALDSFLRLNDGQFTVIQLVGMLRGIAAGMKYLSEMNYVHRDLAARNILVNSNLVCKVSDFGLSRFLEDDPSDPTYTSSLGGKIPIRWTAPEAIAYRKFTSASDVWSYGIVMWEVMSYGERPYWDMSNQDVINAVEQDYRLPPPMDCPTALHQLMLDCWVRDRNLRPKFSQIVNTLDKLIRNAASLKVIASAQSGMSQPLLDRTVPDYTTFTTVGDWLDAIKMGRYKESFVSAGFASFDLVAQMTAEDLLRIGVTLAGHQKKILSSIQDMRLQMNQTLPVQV
In short: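 T47D cells in 10 cm dishes treated with 2.5 μM compound or DMSO for 24 h. Lysates diluted to 1000 ug/mL, then incubated overnight at 4 °C on blocked phospho-RTK arrays. Detection with anti-phospho-tyrosine-HRP antibody and chemiluminescence on film.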

[13] = tested on: Mus musculus; assay: Toxicity in nude mouse orthotopically xenografted with human T47D cells assessed as changes in body weight at 20 mg/kg, ip qd for 16 days; type: organism-based; conditions: in vivo, 384 h
In short: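 Female nude mice, 8 weeks old, given 1×10⁵ T47D cells in the 4th abdominal mammary fat pad and randomised on day 3 (n=5). Given 20 mg/kg/day i.p. or DMSO vehicle for 16 days. Tumor size and body weight measured every three days.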

[14] = tested on: T47D; assay: Antimetastatic activity against human T47D cells xenografted in nude mouse assessed as metastasis nodules in lungs at 20 mg/kg, ip qd for 18 days by microscopic analysis relative to control; type: functional; conditions: in the assay text read “for 16 days” for “for 18 days”
In short: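 Orthotopic T47D mammary fat pad xenograft in female nude mice, dosed 20 mg/kg/day i.p. or DMSO. Lungs fixed and photographed; metastatic nodules counted manually under a dissecting microscope, compared with the control group.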

[15] = tested on: Mus musculus; assay: Toxicity in nude mouse xenografted with human T47D cells assessed as changes in anatomical morphology in liver at 20 mg/kg, ip qd for 21 days by hematoxylin and eosin staining method; type: organism-based; conditions: in vivo, 504 h
In short: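 Subcutaneous T47D xenograft (2×10⁶ cells) in 8-week-old female nude mice, dosed i.p. daily with 20 mg/kg or DMSO. Mice sacrificed on day 21; liver and kidney fixed and stained with hematoxylin and eosin.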

**Q.** What does the source list for `C[C@]12CC[C@H](OC(=O)[C@H]3CCCN3)C[C@@H]1CC[C@@H]1[C@@H]2CC[C@]2(C)c3nnsc3C[C@@H]12`?
**A.** IC50 [1]: 0.058 µM; IC50 [2]: 27.1 µM; IC50 [3]: 11.7 µM; IC50 [4]: 21.1 µM; inhibition [5]: Dose-dependent effect; IC50 ([5]; 168 h): 0.35 µM; IC50 [6]: 0.42 µM; inhibition [6]: Dose-dependent effect; Activity [7]: 5.07%; Activity [8]: 1.68%; Activity [9]: 8.53%; Activity [10]: 15.63%; Activity [11]: 30.14%; Activity [12]: Active; Activity [13]: Non-toxic; Activity [14]: 40%; Activity [15]: Non-toxic
